Screening data (PubChem BioAssay)
Many of the other results were omitted from the sample, so hits are more common in it than they were.
E-selectin induc: E-selectin induction in HUVECs, primary screen, imaging, HUVEC, immunofluorescence imaging, single point; normalized: neutral wells 0, TNF-alpha wells 100; activation, % at 7.58 µM; actives 0.37% (n = 260,000); AID 686992, 2013;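 active = mean E-selectin-positive cell signal at least 10% of the positive control, reached in at least 60% of replicates, without over 20% cell loss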
Target sequence (P16581 whole entry, looked up): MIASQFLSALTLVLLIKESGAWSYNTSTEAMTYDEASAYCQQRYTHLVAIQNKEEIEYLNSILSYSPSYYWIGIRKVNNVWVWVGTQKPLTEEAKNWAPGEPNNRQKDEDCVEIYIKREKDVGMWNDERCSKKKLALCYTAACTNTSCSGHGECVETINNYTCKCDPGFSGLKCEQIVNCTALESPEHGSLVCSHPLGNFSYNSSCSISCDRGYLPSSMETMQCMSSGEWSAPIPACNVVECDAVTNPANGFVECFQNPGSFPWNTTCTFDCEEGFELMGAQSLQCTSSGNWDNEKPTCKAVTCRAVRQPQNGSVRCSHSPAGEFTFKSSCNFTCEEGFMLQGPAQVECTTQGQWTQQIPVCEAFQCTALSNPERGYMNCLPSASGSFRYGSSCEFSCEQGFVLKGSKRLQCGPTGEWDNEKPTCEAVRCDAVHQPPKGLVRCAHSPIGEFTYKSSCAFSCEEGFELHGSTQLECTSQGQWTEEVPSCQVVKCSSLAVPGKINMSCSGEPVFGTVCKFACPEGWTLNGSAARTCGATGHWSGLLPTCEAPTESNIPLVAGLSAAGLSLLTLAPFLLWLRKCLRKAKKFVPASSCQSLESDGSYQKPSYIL
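material = human umbilical vein endothelial cells (HUVEC), E-selectin induction | quantity = 3,000 cells/well | medium = EGM-2 growth medium on 0.1% gelatin-coated wells | technique = immunofluorescence imaging | read-out basis = % PE-positive cells | control set = TNF-alpha positive control, DMSO neutral control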
XiGFP reactiv: activators of inactive X chromosome reactivation, primary screen, imaging, XiGFP fibroblasts, GFP high-content imaging, set 2; XiGFP mouse fibroblasts, % GFP-positive cells imaging, 3 d; cells co-treated with 5-aza-dC sensitizer; scaled so ellipticine positive control = 100%; activation, % at 7.58 µM; actives 0.055% (n = 360,000);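 active = mean normalized replicate activation at least 10% and every replicate at or above 10%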
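Material: XiGFP fibroblasts, SV40-immortalized. Buffer or medium: DMEM plus 5-aza-dC sensitizer. Compound: single concentration per compound, delivered by pin transfer. Times: 3 days compound exposure. Controls: ellipticine 6 µM.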
A number is an active result; n = inactive; x = no result given; ! = a repeat was not active.

SMILES	E-selectin induc	XiGFP reactiv
O=C1C(SCCO)=C(SCCO)C(=O)c2ccccc21	n	88
O=C1N[C@@H](Cc2ccccc2)COCc2cn(nn2)CC[C@H]1Cc1ccc(Cl)cc1	x	n
CCN1[C@@H]2c3ccc(-c4ccccc4OC)c(=O)n3C[C@H]1[C@H](CO)[C@H]2C(=O)N[C@@H](C)c1ccccc1	n	n
CCC(C)NC(=O)CSc1nc2c(sc(=S)n2-c2cc(Cl)ccc2OC)c(=O)[nH]1 (stereo not given)	n	n
CN(C)c1ccc(C=c2c3cc([N+](=O)[O-])ccc3n3c2cc(-c2ccccc2)[n+]3C)cc1	218	n
COc1ccc(/C=N/NC(=O)Cc2ccc(Cl)cc2)cc1OC	x	n
Cc1ccccc1/C=N/Nc1nc2ccccc2[nH]1	x	n
CCOC(=O)CCCCCC(=O)Nc1ccc2c(c1)C(=O)N([C@@H](C)CO)C[C@H](C)[C@H](CN(C)S(=O)(=O)c1ccc(F)cc1)O2	x	n
CCN1CCN(S(=O)(=O)c2ccc(C(=O)Nc3sc4c(c3C(N)=O)CCN(CC)C4)cc2)CC1	n	54
O=C(CC1CC1)N1[C@@H](CO)[C@@H]2c3ccccc3N(S(=O)(=O)c3ccc(F)cc3)C[C@@H]21	n	n
C[C@@H]1CCCCO[C@@H](CN(C)C(=O)Nc2ccccc2)[C@@H](C)CN([C@@H](C)CO)C(=O)c2cc(NC(=O)CCC(F)(F)F)ccc2O1	x	n
C[C@@H]1CN([C@H](C)CO)C(=O)c2cccc(NC(=O)c3ccncc3)c2O[C@H]1CN(C)S(=O)(=O)c1ccccc1	32	n
CCN1CCc2c(sc(NC(=O)CN3C(=O)c4ccccc4C3=O)c2C(N)=O)C1	x	n
C[C@H]1CN([C@@H](C)CO)C(=O)c2cc(NC(=O)Nc3ccc(C(F)(F)F)cc3)ccc2O[C@H]1CN(C)S(=O)(=O)c1ccccc1	n	n
C[C@H](CO)N1C[C@H](C)[C@@H](CN(C)S(=O)(=O)c2cccs2)Oc2ccc(NS(=O)(=O)c3ccc(Cl)cc3)cc2CC1=O	98	n
COc1ccc2c3c([nH]c2c1)[C@@H](CO)N(C(=O)Nc1cccc(F)c1)CC31CN(S(=O)(=O)c2ccccc2)C1	x	n
COCCCN1CC(=O)N2C(c3ccc(OC)c(OC)c3)c3[nH]c4ccccc4c3C[C@H]2C1=O (stereo not given in full)	x	n
CN(Cc1ccc(F)cc1)Cc1nc(CCc2ccccc2)no1	n	n
COc1cc(/C=C(/C(=O)O)c2ccc(-c3ccccc3)cc2)cc(OC)c1OC	n	n
CCN(CC)c1ccc(/C=N/NC(=O)Cc2ccc(OC)c(OC)c2)cc1	36	n
O=C(Nc1ccc(-n2ccc(C(F)(F)F)n2)cc1)Nc1cccc(Cl)c1	n	n
CC(C)(C=O)C1=CC(=O)c2ccccc2C1=O	n	18
O=C(C[C@H]1C=C[C@@H](NS(=O)(=O)c2ccccc2F)[C@H](CO)O1)NCCCN1CCOCC1	n	n
Cc1c(C(=O)N2CCN(S(=O)(=O)c3cc(F)ccc3F)CC2)oc2ccccc12	343	n
CC(C)[C@@H]1C(=O)N[C@H](c2ccccc2)CC=CC[C@@H](C)Oc2ccccc2C(=O)N1C (mixture of isomers)	x	n
SMILES	E-selectin induc	XiGFP reactiv
C[C@H](CO)N1C[C@H](C)[C@@H](CN(C)S(=O)(=O)c2cccs2)Oc2c(NS(=O)(=O)c3ccc(F)cc3)cccc2C1=O	n	n
C[C@H]1CN([C@@H](C)CO)C(=O)c2cc(-c3ccncc3)cnc2O[C@@H]1CN(C)S(=O)(=O)c1ccc(F)cc1	n	n
Cc1noc(C)c1NC(=O)Nc1ccc2c(c1)CC(=O)N([C@@H](C)CO)C[C@H](C)[C@@H](CN(C)S(=O)(=O)c1ccccc1)O2	49	n
O=C(NN1CCOCC1)c1ccc(Cl)cc1[N+](=O)[O-]	45	n
CN(C)c1ccc(/C=C2\SC(=O)N(CC(O)Cn3c4ccccc4c4ccccc43)C2=O)cc1 (stereo not given)	x	n
C[C@H]1CN(C)C(=O)c2cccc(N(S(C)(=O)=O)S(C)(=O)=O)c2O[C@H]1CN(C)C(=O)OC(C)(C)C	x	n
Cc1cccc(-c2ccc([C@H]3[C@H](CO)N4C(=O)CN(C(=O)c5cnccn5)C[C@@H]34)cc2)c1	n	n
CO[C@H]1CN(C)C(=O)c2ccc(NC(=O)CC(F)(F)F)cc2OC[C@H](C)N(C(C)=O)C[C@H]1C	n	n
C[C@@H]1CN([C@@H](C)CO)C(=O)c2cc(NC(=O)Nc3ccc(C(F)(F)F)cc3)ccc2O[C@H]1CN(C)S(=O)(=O)c1ccccc1	79	n
COc1ccc(S(=O)(=O)N2CCOCC2)cc1NC(=O)COC(=O)C1COc2ccccc2O1 (stereo not given)	118	n
Cc1ccc(S(=O)(=O)Nc2ccc3c(c2)C(=O)N([C@H](C)CO)C[C@H](C)[C@H](CN(C)Cc2ccc(C(F)(F)F)cc2)O3)cc1	n	n
COc1ccc(C(=O)N(CCc2ccccc2)Cc2ccccc2)c(OC)n1	30	n
COCC#Cc1ccc2c(c1)O[C@H](CN(C)S(C)(=O)=O)[C@@H](C)CN([C@@H](C)CO)S2(=O)=O	n	n
C[C@H](CO)N1C[C@H](C)[C@H](CN(C)S(=O)(=O)c2ccccc2)Oc2c(NC(=O)C3CCOCC3)cccc2C1=O	31	n
COc1ccc(NC(=O)N(C)C[C@H]2Oc3ccc(NC(=O)NC4CCCCC4)cc3CC(=O)N([C@@H](C)CO)C[C@H]2C)cc1	n	n
CC1=C(SCc2ccccc2)C(=O)c2ccccc2C1=O	n	n
COc1cc(N(C)C)ccc1C=c1c2ccccc2n2c1cc(-c1ccccc1)[n+]2C	160	n
C[C@H]1CN(C)C(=O)c2cc([N+](=O)[O-])ccc2O[C@@H]1CN(C)C(=O)OC(C)(C)C	x	n
O=C(NCCCN1CCOCC1)c1ccc(Cl)cc1[N+](=O)[O-]	x	n
O=C(N/N=C/c1cccs1)c1n[nH]c2c1CCCC2	75	n
C[C@H](CO)N1C[C@H](C)[C@@H](CN(C)S(=O)(=O)c2ccccc2)Oc2ccc(NC(=O)Nc3ccc(C(F)(F)F)cc3)cc2C1=O	431!	n
CC(=O)Oc1ccc(C2=Cc3ccc(OC(C)=O)cc3OC2C)cc1 (stereo not given)	118	n
CO[C@H]1CN(C)C(=O)c2cc(NC(=O)c3nc4ccccc4s3)ccc2OC[C@H](C)N(Cc2cncnc2)C[C@@H]1C	n	n
CCCNC(=O)[C@@H]1[C@@H](CO)[C@@H]2Cn3c(cccc3=O)[C@H]1N2Cc1ccccc1	n	n
C[C@@H]1CN([C@H](C)CO)C(=O)Cc2cc(NS(=O)(=O)c3ccc(F)cc3)ccc2O[C@H]1CN(C)S(=O)(=O)c1ccc(Cl)cc1	29	n
SMILES	E-selectin induc	XiGFP reactiv
CC(C)[C@H]1CCc2cnnn2COC[C@H](c2ccccc2)NC1=O	x	n
Cc1cccc(NC(=O)Cc2ccc(NC3=NC4CS(=O)(=O)CC4S3)cc2)c1 (stereo not given)	n	n
C/C=C/c1ccc([C@@H]2[C@@H](CO)N(C(C)=O)[C@@H]2CNC(=O)CC2CC2)cc1	n	n
C[C@H]1CN([C@@H](C)CO)C(=O)c2cccc(NC(=O)c3ccncc3)c2O[C@@H]1CN(C)S(=O)(=O)c1ccccc1	n	n
Cc1cc(C)cc(NC(=O)Cc2ccc(NC3=NC4CS(=O)(=O)CC4S3)cc2)c1 (stereo not given)	51	n
O=C(C[C@H]1C[C@@H]2c3cc(NC(=O)NC4CCCCC4)ccc3O[C@@H]2[C@H](CO)O1)NC1CCCC1	x	n
Cn1c2ccccc2c2cc([N+](=O)[O-])ccc21	n	n
C[C@H]1CN([C@@H](C)CO)C(=O)Cc2cc(NC(=O)C3CCCCC3)ccc2O[C@H]1CN(C)S(=O)(=O)c1ccccc1	n	n
COc1ccc(C(NC(=O)c2ccc(F)cc2)c2ccccc2)cc1 (stereo not given)	x	n
